Screening data deposited in PubChem BioAssay by several laboratories.
Most compounds without a hit are left out; they make up all but 5.5% or so of the library.
KCC2 mod – KCC2 (human) Cl- transport modulation; Q9H2X9; KCC2 cells, thallium flux FluoZin-2 fluorescence; B-score of Tl+ flux slope (higher = more flux/activation; lower = inhibition) at 10 µM; hit rate 2.2% among 190,000; AID 1456;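 active = thallium flux slope and its plate-corrected score both differing from the plate sample mean at a set confidence after two filtering rounds, in either direction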;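 also: slope of fluorescence scaled to starting intensity during 10 to 20 s after thallium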
STAT1 act – increases IFN-gamma driven STAT1 reporter signal. NIH 3T3 STAT1-luciferase reporter, luminescence; 100% = IFN-gamma alone, no compound. activation (% of control), % at 5.5 µM. hit rate 2.6% among 200,000;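 active = activation above the screen-wide mean activation plus 3 SD, cut at about 130% in these data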;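 also: raw ratio to IFN-gamma control signal so 100% means no change and 0% no light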
HSV replic up – increases HSV replication in cells. HSV replication augmentation in cells, fold increase. maximum fold increase. hit rate 0.005% among 220,000. AID 1956; in the data active = maximum fold increase above about 1.5; tested in PC3 cells
STAT3 inh – reduces IL-6 driven STAT3 reporter signal | U3A cells, IL-6 STAT3-luciferase reporter, luminescence; host cell line lacks STAT1 | hit rate 0.89% among 190,000 | inhibition, % at 5.5 µM | AID 862;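 active = inhibition above the mean inhibition across all screened compounds plus 3 SD, cut at about 44% in these data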;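 also: 0% = DMSO only wells and 100% = 100 µM nifuroxazide control wells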
STAT3 activator – increases IL-6 driven STAT3 reporter signal. AID 871. hit rate 0.91% among 190,000. activation (% of control), % at 5.6 µM. U3A cells, IL-6 STAT3-luciferase reporter, luminescence; 100% = signal with IL-6 EC80 alone;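 active = activation above the screen-wide mean of compound activation plus 3 SD, cut at about 130% in these data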;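 also: 0% = background luminescence of wells with medium and substrate only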
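Material: STAT3-luciferase reporter U3A cells. Controls: IL-6-treated wells, 100% activation. Read-out: % activation versus median of IL-6-stimulated wells. Probe or stimulus: IL-6 stimulus at 33 ng/mL final. Timing: compound 1 h, then IL-6 6 h at 37 °C. Signal: reporter luminescence signal.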
STAT1 inh – inhibitors of IFN-gamma induced STAT1 signaling | NIH 3T3 STAT1-luciferase reporter, luminescence | inhibition, % at 5.5 µM | hit rate 0.35% among 200,000 | AID 920;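 active = inhibition above a set limit, the mean inhibition across all tested compounds plus 3 SD, cut at about 34% in these data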;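 also: 0% = IFN-gamma with DMSO and 100% = IFN-gamma with 300 µM nifuroxazide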
An asterisk follows results filed as active; i = inactive; ? = inconclusive; nt = no result given.

SMILES	KCC2 mod	STAT1 act	HSV replic up	STAT3 inh	STAT3 activator	STAT1 inh
O=c1c(Br)c(N2CCCCC2)cnn1-c1ccccc1	-0.00153	146.6*	i	13.6	90.5	-50.8
S=c1[nH]c(-c2ccc(Cl)cc2)cs1	55.4*	109.1	i	14.4	91.8	-7.8
COc1cccc(C(=O)/C=C/Nc2ccc(NC(C)=O)cc2)c1	-0.0219	135.6*	i	1.1	99.2	-40.6
Cn1cccc1/C=C1\SC(=S)N(NC(=O)c2ccccc2O)C1=O	-2.92	nt	i	nt	nt	nt
NC(=O)c1ccsc1NC(=O)c1ccc2c(c1)CCCC2	-0.25	138.8*	i	36.0	68.9	-42.8
COc1ccc(NC(=O)/C=C/c2ccccc2)c([N+](=O)[O-])c1	0.537	147.1*	i	-8.8	107.5	-53.7
CC(C)Oc1ccc(C(=O)N/N=C/c2ccc(-c3ccc(S(=O)(=O)Nc4ncccn4)cc3)o2)cc1	-1.85	101.4	?	6.9	97.9	-1.5
Cc1ccc(C(=O)/C=C/Nc2ccccn2)cc1	nt	23.7	i	109.2*	12.1	83.8*
Cc1csc2c(N3CCN(C(=O)Nc4ccc(OC(F)(F)F)cc4)CC3)ncnc12	-3.02	nt	i	nt	nt	nt
Cc1cccc(N/C(N)=N/c2nc(C(F)(F)F)cc(=O)[nH]2)c1C	-0.217	101.7	i	-5.8	107.1	-1.9
O=C(Nc1ccccc1)C1=C[C@@H](C2CCCCC2)C[C@@H](OCc2ccc(CO)cc2)O1	0.528	106.3	i	nt	nt	-5.2
Cc1sc(NC(=O)/C=C/c2ccc(C(C)C)cc2)c(C#N)c1C	1.23	102.2	i	3.6	98.3	-2.4
Oc1c(Br)cc(Br)cc1C=Nc1ccc2c(c1)OCO2	-0.514	101.5	i	-2.2	102.2	-1.6
O=C(CCCOc1ccccc1)N1CCN(c2ccccc2)CC1	nt	131.4*	i	-1.8	102.5	-32.0
CCOC(=O)C1=NN(C(=O)c2ccco2)C2(CC2)C1	-0.237	95.0	i	-3.2	103.0	5.6
CC(c1ccccc1)c1nnc(NC(=O)c2ccc3c(c2)OCO3)s1 (stereo unspecified)	-1.2	nt	i	nt	nt	nt
O=C(O)C(=O)/C(=C\c1ccccc1)c1ccc2ccccc2n1	0.595	144.2*	i	-82.4	168.8*	-47.9
Cc1ccc(-c2csc(=S)[nH]2)cc1	99.9*	115.3	i	12.1	91.8	-18.1
C#CCN(Cc1ccco1)C(=O)c1cc(COc2ccc(F)cc2Cl)on1	-1.62	107.3	i	30.1	76.2	-9.0
Cc1cc(C)n(C(=O)CNC(=O)COc2ccccc2)n1	nt	90.8	i	-2.1	104.0	10.2
CN1CCN(C(=O)c2cc(COc3ccc(F)cc3Cl)on2)CC1c1ccccc1 (stereo unspecified)	nt	104.0	i	-0.9	104.7	-6.1
COc1cccc(Nc2nc(N)c([N+](=O)[O-])c(NCc3ccccc3)n2)c1	1.15	nt	i	nt	nt	nt
O=C(Nc1ccccc1)Nc1ccc2ncoc2c1	-0.341	132.4*	i	-0.3	106.8	-36.7
Cc1cccc(-c2nsc(SCC(=O)N3CCCC3)n2)c1	0.76	134.5*	i	30.6	76.3	-37.2
c1ccc(C(c2nnnn2Cc2ccco2)N2CCN(c3nc4ccccc4s3)CC2)cc1 (stereo unspecified)	-0.747	100.6	i	3.9	98.4	-0.6
SMILES	KCC2 mod	STAT1 act	HSV replic up	STAT3 inh	STAT3 activator	STAT1 inh
O=C(O)c1nn2c(C(F)(F)F)cc(-c3cccs3)nc2c1Cl	0.0326	91.1	i	1.4	99.1	10.1
COc1cc(/C=C2/NC(=O)N(c3cccc(Cl)c3)C2=O)ccc1O	-0.816	134.1*	i	40.2	68.6	-38.8
COc1ccc(/C(N)=N/OC(=O)Cc2cccs2)cc1	-0.277	139.3*	i	-9.2	105.4	-44.1
CCOC(=O)c1cc(-c2cccc(C(F)(F)F)c2)nc2nc(SC)[nH]c(=O)c12	-1.91	103.4	i	-13.0	109.2	-3.5
O=C(OCc1nc2ccccc2s1)c1cc2ccccc2oc1=O	-1.71	105.3	i	-46.4	134.4*	-3.1
COc1ccc(N/C=C/C(=O)c2ccc(Cl)cc2)cc1	-0.0357	139.5*	i	-4.1	103.5	-45.1
